We go through 13 compounds from ChEMBL document CHEMBL4387744, “Discovery of conolidine derivative DS39201083 as a potent novel analgesic without mu opioid agonist activity” (Bioorg Med Chem Lett, 2019).

Data set [1] deals with Mus musculus. Kind of data set: Analgesic activity in Slc:ddY mouse assessed as inhibition of acetic acid-induced writhings at 30 mg/kg, po relative to control. It is filed as functional. Put shortly:
(§1)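 Acetic acid-induced writhing in Slc:ddY mice after oral dosing. Read-out is reduction (% inhibition) of writhing behaviour. ED50 calculated from the dose-response curve of analgesic activity at 10, 30 and 100 mpk.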

The nature of data set [2]: Distribution coefficient between 1-octanol and phosphate buffer, logD of the compound in pH 7.4 buffer. It is filed as physicochemical. As to conditions: 1-octanol/phosphate buffer. Put shortly: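 Log D measured as partitioning between 1-octanol and phosphate-buffered saline at pH 7.4.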
Data set [3] is filed under the species Mus musculus. Kind of data set: Analgesic activity in Slc:ddY mouse assessed as inhibition of acetic acid-induced writhings. The format is functional. Put shortly:
as §1
Background: In writhing tests, fewer writhes than in controls are read as antinociception.

The test system of data set [4] is Mus musculus. Kind of data set: Analgesic activity in Slc:ddY mouse assessed as reduction in sum of the time spent in paw licking or biting responses during phase 1 at 30 mg/kg, po dosed 30 mins before formalin injection by formalin test relative to control. The format is functional. Put shortly:
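Formalin test in Slc:ddY mice (n = 8). Compound given p.o. at 30 mg/kg; 30 min later 3.5% formalin (20 μL) injected into the hind paw pad. Read-out is the reduction in summed paw licking and biting time over the first 10 min after injection (initial phase).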

Data set [5] deals with T1, Mu-type opioid receptor (Homo sapiens, UniProt P35372). Kind of data set: Displacement of [3H]-diprenorphine from MOR (unknown origin). It is filed as ADME. (Displacement assays read how much labelled ligand stays bound in the presence of the test substance.)
Data set [6] has as its target T1, Mu-type opioid receptor. Kind of data set: Agonist activity at human mu opioid receptor expressed in CHO cells by cAMP assay. It is filed as cell-based. Put shortly:
(§2)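 Human MOR expressed in CHO cells; cAMP read-out. EC50 derived from the cAMP response.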

Data set [7] deals with T1, Mu-type opioid receptor. Kind of data set: Agonist activity at human mu opioid receptor expressed in CHO cells by cAMP assay relative to DAMGO. The format is cell-based. Put shortly:
as §2
On the technique in general: Cyclic AMP is a second messenger, typically raised through Gs and lowered through Gi signalling.

Data set [8] is described as follows: AUC in ddY mouse 10 mg/kg, po. The format is ADME, organism-based. As to conditions: in vivo. Put shortly: (§3)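 Plasma pharmacokinetics in ddY mice after a single oral dose of 10 mg/kg, given as a 0.5 w/v% methylcellulose suspension. Reported values are the average of three.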
Data set [9] can be described thus: Cmax in ddY mouse 10 mg/kg, po. It is filed as ADME, organism-based. More on the design: dose 10 mg/kg, route oral. The following applies: in vivo. Put shortly: as §3
Data set [10] is described as follows: Half life in ddY mouse 10 mg/kg, po. It is filed as ADME, organism-based. As to conditions: in vivo. The method, boiled down: as §3
The subject of data set [11] is Mus musculus. Kind of data set: Analgesic activity in Slc:ddY mouse assessed as inhibition of acetic acid-induced writhings at 3 mg/kg, po relative to control. It is filed as functional.
Data set [12] relates to Mus musculus. Kind of data set: Analgesic activity in Slc:ddY mouse assessed as inhibition of acetic acid-induced writhings at 10 mg/kg, po relative to control. The format is functional. Put shortly: as §1

T1 sequence (P35372 whole entry): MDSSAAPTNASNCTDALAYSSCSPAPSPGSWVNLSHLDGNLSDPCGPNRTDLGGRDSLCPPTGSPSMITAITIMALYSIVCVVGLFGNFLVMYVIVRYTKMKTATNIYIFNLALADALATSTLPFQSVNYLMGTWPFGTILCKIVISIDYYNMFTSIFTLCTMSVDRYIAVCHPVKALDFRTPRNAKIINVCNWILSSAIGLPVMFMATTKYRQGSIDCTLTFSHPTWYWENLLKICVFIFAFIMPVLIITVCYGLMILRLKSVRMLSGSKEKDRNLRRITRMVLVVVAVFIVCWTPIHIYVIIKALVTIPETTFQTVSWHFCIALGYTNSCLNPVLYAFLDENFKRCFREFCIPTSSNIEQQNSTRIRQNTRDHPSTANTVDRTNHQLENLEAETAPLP

On to `C/C=C1/CN2CC[C@H]1C(=O)c1[nH]c3ccccc3c1C2.O=S(=O)(O)O`, for which the inhibition in vivo at 30 mg/kg in data set [1] was 49%; in data set [4], 43%. Further, the logD in data set [2] amounted to 2.8. The ED50 in [3] came out at 32 mg/kg. This compound came in with an IC50 in data set [5] of 70 µM. This compound registered an EC50 in [6] greater than 100 µM. The Emax in [7] is 13%.
Take `CCC12CCN(CC1)Cc1c([nH]c3ccccc13)C2=O.O=S(=O)(O)O`: in [1], the inhibition in vivo at 30 mg/kg is 48%. For the same compound, the logD in [2] amounted to 3. Further, the AUC in data set [8] worked out at 1.02 µM·h. This compound also had a Cmax in data set [9] of 710 nM. This compound had a half-life in [10] of 1.28 h.
In the case of `O=C1c2[nH]c3ccccc3c2CN2CCC1CC2`, the inhibition in vivo at 30 mg/kg in data set [1] was 73%. In data set [2], this compound gave a logD of 1.8. Further, the AUC in [8] was 2.26 µM·h. In data set [9], this compound showed a Cmax of 1160 nM. Also, in data set [10], the half-life is 1.17 h. Besides, the ED50 in [3] amounted to 11 mg/kg. In addition, the IC50 in data set [5] is greater than 100 µM. In addition, the half-maximal effective concentration (EC50) in data set [6] was greater than 100 µM. The same compound returned an Emax in data set [7] of 13%.
With `CC12CCN(CC1)Cc1c([nH]c3ccccc13)C2=O.O=S(=O)(O)O`, the inhibition in vivo at 30 mg/kg was 90 to 94% in data set [1] and 92% in [4]. Moreover, the logD in data set [2] is 2.5. For the same compound, the AUC in data set [8] amounted to 3.21 µM·h. In data set [9], this compound returned a Cmax of 1250 nM. In [10], the half-life was 2.33 h. In addition, the ED50 in data set [3] is 7.8 mg/kg. In data set [5], this compound registered an IC50 of 71 µM. The EC50 in data set [6] is greater than 100 µM. For the same compound, the Emax in data set [7] turned out to be 12%. In data set [11], the inhibition in vivo at 3 mg/kg is 23%. In data set [12], the inhibition in vivo at 10 mg/kg was 52%.
As for `CCC1CN2CCC1C(=O)c1[nH]c3ccccc3c1C2` (mixture of isomers), the inhibition in vivo at 30 mg/kg in data set [1] stood at 50%.
Take `C/C=C1/CN2CCC1C(=O)c1[nH]c3c(OC)cccc3c1C2` (racemic): in [1], the inhibition in vivo at 30 mg/kg was 34%. For the same compound, the logD in data set [2] was determined as 3.3.
Take `C/C=C1/CN2CCC1C(=O)c1[nH]c3ccccc3c1C2` (racemic): the inhibition in vivo at 30 mg/kg in data set [1] was determined as 49%.
On to `C/C=C1/CN2CCC1C(=O)c1c(c3ccccc3n1C)C2` (racemic), for which the inhibition in vivo at 30 mg/kg in data set [1] is 30%. Besides, the logD in data set [2] was 3.5.
Taken in the same sequence, the figures for `C/C=C1/CN2CCC1C(=O)c1[nH]c3cccc(OC)c3c1C2` (racemic) were 42% and 3.4.
For `C/C=C1/CN2CCC1C(=O)c1[nH]c3ccc(OC)cc3c1C2` (racemic), in data set [1], the inhibition in vivo at 30 mg/kg came out at 3%. This compound yielded a logD in data set [2] of 3.1.
`C/C=C1\CN2CCC1C(=O)c1[nH]c3ccccc3c1C2` (racemic): the inhibition in vivo at 30 mg/kg in data set [1] is 18%. Also, the logD in data set [2] came to 3.3.
For `C/C=C1/CN2CCC1C(=O)c1[nH]c3cc(OC)ccc3c1C2` (racemic) the same measures were 31% and 3.1.
Turning to `CC/C=C1/CN2CCC1C(=O)c1[nH]c3ccccc3c1C2` (racemic), the inhibition in vivo at 30 mg/kg in data set [1] was found to be 0%.

Usually inhibition in vivo stands for the percentage by which the read-out fell short of the control. The logD is the decadic logarithm of the distribution of all forms, ionised or not, between an organic phase and buffer at a given pH. Read a low logD as a more hydrophilic compound. A word on the ED50: it is the dose that gives a 50% effect, or the effect in half of the subjects. Broadly, the IC50 is the concentration that inhibits the measured activity by half. The low end stands for greater potency, the high end for weaker potency. As a reminder, the EC50 is the concentration that produces a half-maximal response. Higher therefore signals a less potent agent. For orientation: Emax means the size of the effect at its maximum, as opposed to the concentration needed. By AUC is commonly meant the area under the concentration-time curve, a measure of exposure. High values mean more exposure, low ones less exposure. What is called Cmax is the highest concentration seen after dosing. By half-life is commonly meant the time in which the quantity being followed falls by half. High values mean slow loss, low ones fast loss.
